Measured values as given in ChEMBL document CHEMBL1287651, “Synthesis and in vitro antibacterial activity of fluoroquinolone derivatives containing 3-(N'-alkoxycarbamimidoyl)-4-(alkoxyimino) pyrrolidines” (2010).
≈ marks a conversion by molar mass, not a printed value.

Assays:
Assay type in all cases: functional
Klebsiella pneumoniae [1] = experiment: Antibacterial activity against Klebsiella pneumoniae 09-21 after 18 to 24 hrs by twofold serial dilution method
How it was run: (§1)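 MIC determined by the standard twofold serial dilution method on agar media, screening against Gram-positive and Gram-negative strains. Levofloxacin and gemifloxacin were run alongside as reference drugs.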

Pseudomonas aeruginosa [2] = experiment: Antibacterial activity against Pseudomonas aeruginosa ATCC 27853 after 18 to 24 hrs by twofold serial dilution method; how it was run: as §1
Pseudomonas aeruginosa [3] = experiment: Antibacterial activity against Pseudomonas aeruginosa 09-35 after 18 to 24 hrs by twofold serial dilution method; how it was run: as §1
Escherichia coli [4] = experiment: Antibacterial activity against Escherichia coli 08-21 after 18 to 24 hrs by twofold serial dilution method; how it was run: as §1
Staphylococcus aureus [5] = experiment: Antibacterial activity against methicillin-resistant Staphylococcus aureus 08-1 after 18 to 24 hrs by twofold serial dilution method
How it was run: (§2)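 Standard twofold serial agar dilution method on agar media for MIC determination. Screened against representative Gram-positive and Gram-negative strains. Levofloxacin and GMFX served as control drugs.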

[6] = test system: Staphylococcus epidermidis; experiment: Antibacterial activity against methicillin-resistant Staphylococcus epidermidis 09-2 after 18 to 24 hrs by twofold serial dilution method; how it was run: as §2
Pseudomonas aeruginosa [7] = experiment: Antibacterial activity against Pseudomonas aeruginosa 09-32 after 18 to 24 hrs by twofold serial dilution method; how it was run: as §1
Streptococcus pneumoniae [8] = experiment: Antibacterial activity against Streptococcus pneumoniae 08-2 after 18 to 24 hrs by twofold serial dilution method; how it was run: as §1
Klebsiella pneumoniae [9] = experiment: Antibacterial activity against Klebsiella pneumoniae 09-23 after 18 to 24 hrs by twofold serial dilution method; how it was run: as §1
[10] = test system: Staphylococcus epidermidis; experiment: Antibacterial activity against methicillin-sensitive Staphylococcus epidermidis 09-6 after 18 to 24 hrs by twofold serial dilution method; how it was run: as §2
Enterococcus faecium [11] = experiment: Antibacterial activity against Enterococcus faecium 08-7 after 18 to 24 hrs by twofold serial dilution method; how it was run: as §1
Pseudomonas aeruginosa [12] = experiment: Antibacterial activity against Pseudomonas aeruginosa 09-34 after 18 to 24 hrs by twofold serial dilution method; how it was run: as §1
[13] = test system: Staphylococcus epidermidis; experiment: Antibacterial activity against methicillin-resistant Staphylococcus epidermidis 09-4 after 18 to 24 hrs by twofold serial dilution method; how it was run: as §2
Enterococcus faecalis [14] = experiment: Antibacterial activity against Enterococcus faecalis 08-10 after 18 to 24 hrs by twofold serial dilution method; how it was run: as §1
[15] = test system: Staphylococcus epidermidis; experiment: Antibacterial activity against methicillin-resistant Staphylococcus epidermidis 09-3 after 18 to 24 hrs by twofold serial dilution method; how it was run: as §2
Pseudomonas aeruginosa [16] = experiment: Antibacterial activity against Pseudomonas aeruginosa 09-33 after 18 to 24 hrs by twofold serial dilution method; how it was run: as §1
Klebsiella pneumoniae [17] = experiment: Antibacterial activity against Klebsiella pneumoniae 09-22 after 18 to 24 hrs by twofold serial dilution method; how it was run: as §1
Escherichia coli [18] = experiment: Antibacterial activity against Escherichia coli ATCC 25922 after 18 to 24 hrs by twofold serial dilution method; how it was run: as §1
Escherichia coli [19] = experiment: Antibacterial activity against Escherichia coli 08-22 after 18 to 24 hrs by twofold serial dilution method; how it was run: as §1
Staphylococcus aureus [20] = experiment: Antibacterial activity against Staphylococcus aureus ATCC […] after 18 to 24 hrs by twofold serial dilution method; how it was run: as §1
Enterococcus faecalis [21] = experiment: Antibacterial activity against Enterococcus faecalis 08-12 after 18 to 24 hrs by twofold serial dilution method; how it was run: as §1
[22] = test system: Staphylococcus epidermidis; experiment: Antibacterial activity against methicillin-sensitive Staphylococcus epidermidis 09-3 after 18 to 24 hrs by twofold serial dilution method; how it was run: as §2
Enterococcus faecium [23] = experiment: Antibacterial activity against Enterococcus faecium 08-2 after 18 to 24 hrs by twofold serial dilution method; how it was run: as §1
Staphylococcus aureus [24] = experiment: Antibacterial activity against methicillin-sensitive Staphylococcus aureus 08-2 after 18 to 24 hrs by twofold serial dilution method; how it was run: as §2
Streptococcus pneumoniae [25] = experiment: Antibacterial activity against Streptococcus pneumoniae 08-4 after 18 to 24 hrs by twofold serial dilution method; how it was run: as §1

| Structure (SMILES) | MIC (Klebsiella pneumoniae [1]) [µg/mL] | MIC (Pseudomonas aeruginosa [2]) [µg/mL] | MIC (Pseudomonas aeruginosa [3]) [µg/mL] | MIC (Escherichia coli [4]) [µg/mL] | MIC (Staphylococcus aureus [5]) [µg/mL] | MIC [6] [µg/mL] | MIC (Pseudomonas aeruginosa [7]) [µg/mL] | MIC (Streptococcus pneumoniae [8]) [µg/mL] | MIC (Klebsiella pneumoniae [9]) [µg/mL] | MIC [10] [µg/mL] | MIC (Enterococcus faecium [11]) [µg/mL] | MIC (Pseudomonas aeruginosa [12]) [µg/mL] | MIC [13] [µg/mL] | MIC (Enterococcus faecalis [14]) [µg/mL] | MIC [15] [µg/mL] | MIC (Pseudomonas aeruginosa [16]) [µg/mL] | MIC (Klebsiella pneumoniae [17]) [µg/mL] | MIC (Escherichia coli [18]) [µg/mL] | MIC (Escherichia coli [19]) [µg/mL] | MIC (Staphylococcus aureus [20]) [µg/mL] | also measured |
| --- | --- | --- | --- | --- | --- | --- | --- | --- | --- | --- | --- | --- | --- | --- | --- | --- | --- | --- | --- | --- | --- |
| CCO/N=C1\CN(c2nc3c(cc2F)c(=O)c(C(=O)O)cn3-c2ccc(F)cc2F)CC1/C(N)=N\OC (stereo not given) | 0.25 (≈ 0.482 µM) | 32 (≈ 61.7 µM) | > 128 | > 128 | 0.25 (≈ 0.482 µM) | 0.125 (≈ 0.241 µM) | > 128 | 32 (≈ 61.7 µM) | 32 (≈ 61.7 µM) | 0.25 (≈ 0.482 µM) | > 128 | > 128 | 0.25 (≈ 0.482 µM) | > 128 | 0.25 (≈ 0.482 µM) | > 128 | 32 (≈ 61.7 µM) | 128 (≈ 247 µM) | > 128 | 0.25 (≈ 0.482 µM) | MIC (Enterococcus faecalis [21]): > 128 µg/mL; MIC [22]: 0.125 µg/mL (≈ 0.241 µM); MIC (Enterococcus faecium [23]): > 128 µg/mL; MIC (Staphylococcus aureus [24]): 0.25 µg/mL (≈ 0.482 µM); MIC (Streptococcus pneumoniae [25]): 32 µg/mL (≈ 61.7 µM) |
| CCO/N=C1\CN(c2c(F)cc3c(=O)c(C(=O)O)cn4c3c2OC[C@@H]4C)CC1/C(N)=N\OCC (stereo not given in full) | > 128 | 64 (≈ 135 µM) | 64 (≈ 135 µM) | > 128 | 64 (≈ 135 µM) | > 128 | 64 (≈ 135 µM) | 64 (≈ 135 µM) | > 128 | 8 (≈ 16.8 µM) | > 128 | > 128 | > 128 | > 128 | > 128 | > 128 | > 128 | 128 (≈ 269 µM) | > 128 | 1 (≈ 2.1 µM) | MIC (Enterococcus faecalis [21]): > 128 µg/mL; MIC [22]: 8 µg/mL (≈ 16.8 µM); MIC (Enterococcus faecium [23]): > 128 µg/mL; MIC (Staphylococcus aureus [24]): 64 µg/mL (≈ 135 µM); MIC (Streptococcus pneumoniae [25]): > 128 µg/mL |
| CO/N=C1\CN(c2c(F)cc3c(=O)c(C(=O)O)cn(CCF)c3c2F)CC1/C(N)=N\OC (stereo not given) | > 128 | 32 (≈ 70.3 µM) | 64 (≈ 141 µM) | > 128 | 0.125 (≈ 0.274 µM) | 2 (≈ 4.39 µM) | 64 (≈ 141 µM) | 4 (≈ 8.78 µM) | > 128 | 0.25 (≈ 0.549 µM) | > 128 | > 128 | 0.125 (≈ 0.274 µM) | 64 (≈ 141 µM) | 0.125 (≈ 0.274 µM) | > 128 | 4 (≈ 8.78 µM) | 128 (≈ 281 µM) | > 128 | 0.125 (≈ 0.274 µM) | MIC (Enterococcus faecalis [21]): > 128 µg/mL; MIC [22]: 0.25 µg/mL (≈ 0.549 µM); MIC (Enterococcus faecium [23]): > 128 µg/mL; MIC (Staphylococcus aureus [24]): 0.25 µg/mL (≈ 0.549 µM); MIC (Streptococcus pneumoniae [25]): 2 µg/mL (≈ 4.39 µM) |
| CO/N=C1\CN(c2nc3c(cc2F)c(=O)c(C(=O)O)cn3C2CC2)CC1CN (stereo not given) [GEMIFLOXACIN] | 16 (≈ 41.1 µM) | 2 (≈ 5.14 µM) | 0.5 (≈ 1.28 µM) | 16 (≈ 41.1 µM) | 0.25 (≈ 0.642 µM) | 0.125 (≈ 0.321 µM) | 0.5 (≈ 1.28 µM) | 8 (≈ 20.5 µM) | 8 (≈ 20.5 µM) | 0.25 (≈ 0.642 µM) | 2 (≈ 5.14 µM) | 0.5 (≈ 1.28 µM) | 0.06 (≈ 0.154 µM) | 16 (≈ 41.1 µM) | 0.06 (≈ 0.154 µM) | 2 (≈ 5.14 µM) | 8 (≈ 20.5 µM) | 4 (≈ 10.3 µM) | 2 (≈ 5.14 µM) | 0.125 (≈ 0.321 µM) | MIC (Enterococcus faecalis [21]): 16 µg/mL (≈ 41.1 µM); MIC [22]: 0.125 µg/mL (≈ 0.321 µM); MIC (Enterococcus faecium [23]): 16 µg/mL (≈ 41.1 µM); MIC (Staphylococcus aureus [24]): 0.125 µg/mL (≈ 0.321 µM); MIC (Streptococcus pneumoniae [25]): 0.25 µg/mL (≈ 0.642 µM) |
| CO/N=C1\CN(c2c(F)cc3c(=O)c(C(=O)O)cn(C4CC4)c3c2OC)CC1/C(N)=N\O (stereo not given) | > 128 | 16 (≈ 35.8 µM) | 32 (≈ 71.5 µM) | > 128 | 0.25 (≈ 0.559 µM) | 0.5 (≈ 1.12 µM) | 32 (≈ 71.5 µM) | 4 (≈ 8.94 µM) | > 128 | 0.25 (≈ 0.559 µM) | > 128 | > 128 | 0.25 (≈ 0.559 µM) | > 128 | 0.25 (≈ 0.559 µM) | > 128 | 1 (≈ 2.24 µM) | > 128 | > 128 | 0.25 (≈ 0.559 µM) | MIC (Enterococcus faecalis [21]): > 128 µg/mL; MIC [22]: 0.25 µg/mL (≈ 0.559 µM); MIC (Enterococcus faecium [23]): > 128 µg/mL; MIC (Staphylococcus aureus [24]): 0.25 µg/mL (≈ 0.559 µM); MIC (Streptococcus pneumoniae [25]): 4 µg/mL (≈ 8.94 µM) |
